Structures are written as SMILES. Active and inactive are the calls of the source. The calls are words filed in the database; no cut-off is given here. Some results are limits rather than exact numbers.

Assay [1] has as its target T1, Kinesin-like protein KIF20A (Homo sapiens, UniProt O95235).
T1 sequence (O95235 whole entry): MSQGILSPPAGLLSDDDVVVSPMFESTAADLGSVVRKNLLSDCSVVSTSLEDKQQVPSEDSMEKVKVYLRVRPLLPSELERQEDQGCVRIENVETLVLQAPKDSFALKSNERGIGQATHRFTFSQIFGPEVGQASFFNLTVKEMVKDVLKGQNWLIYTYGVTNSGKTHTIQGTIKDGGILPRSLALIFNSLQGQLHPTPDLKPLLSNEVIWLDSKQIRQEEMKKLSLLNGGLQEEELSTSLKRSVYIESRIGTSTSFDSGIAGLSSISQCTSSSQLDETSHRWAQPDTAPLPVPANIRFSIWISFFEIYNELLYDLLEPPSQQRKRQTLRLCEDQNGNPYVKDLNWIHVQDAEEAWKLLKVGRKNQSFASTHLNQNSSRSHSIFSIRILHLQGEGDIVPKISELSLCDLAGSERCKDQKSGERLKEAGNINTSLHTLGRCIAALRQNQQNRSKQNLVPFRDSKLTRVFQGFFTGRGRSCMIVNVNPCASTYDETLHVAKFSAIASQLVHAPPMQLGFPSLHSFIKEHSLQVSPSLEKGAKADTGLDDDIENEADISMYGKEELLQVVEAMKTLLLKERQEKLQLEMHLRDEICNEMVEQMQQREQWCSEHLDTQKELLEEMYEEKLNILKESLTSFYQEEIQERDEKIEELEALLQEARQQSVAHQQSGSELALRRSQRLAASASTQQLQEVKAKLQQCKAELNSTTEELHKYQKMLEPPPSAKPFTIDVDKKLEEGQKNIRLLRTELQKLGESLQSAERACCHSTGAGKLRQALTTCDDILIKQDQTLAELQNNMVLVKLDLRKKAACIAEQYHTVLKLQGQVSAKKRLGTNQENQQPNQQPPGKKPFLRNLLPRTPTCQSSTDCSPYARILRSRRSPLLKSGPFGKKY
Nature of the assay: Inhibition of N-terminal MKLP2 (56 to 505 residues) ATPase basal activity isolated from human hepatocellular carcinoma cells by pyruvate kinase/lactate dehydrogenase enzyme linked assay.

The target in assay [2] is T1, Kinesin-like protein KIF20A. Put plainly: Inhibition of microtubule-stimulated N-terminal MKLP-2 (56 to 505 residues) ATPase activity isolated from human hepatocellular carcinoma cells by pyruvate kinase/lactate dehydrogenase enzyme linked assay. The conditions noted are these: read-out: IC50.
The species entered for assay [3] is Ovis aries. Put plainly: Inhibition of sheep brain tubulin polymerization by UV spectrophotometric analysis. On the set-up: concentration or dose not given beside the values. A digest of the protocol: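 Tubulin purified from sheep brain by two assembly/disassembly cycles, about 2–3 mg/mL in 0.1 M MES, 0.5 mM MgCl2, 1 mM EGTA, 1 mM GTP, pH 6.6. Compound in DMSO added at 0 °C, then moved to a 37 °C thermostated cell. Assembly followed by turbidity at 350 nm for a few min.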

The target in assay [4] is T2, Kinesin-like protein KIF23 (Homo sapiens) (UniProt Q02241).
T2 sequence (whole entry): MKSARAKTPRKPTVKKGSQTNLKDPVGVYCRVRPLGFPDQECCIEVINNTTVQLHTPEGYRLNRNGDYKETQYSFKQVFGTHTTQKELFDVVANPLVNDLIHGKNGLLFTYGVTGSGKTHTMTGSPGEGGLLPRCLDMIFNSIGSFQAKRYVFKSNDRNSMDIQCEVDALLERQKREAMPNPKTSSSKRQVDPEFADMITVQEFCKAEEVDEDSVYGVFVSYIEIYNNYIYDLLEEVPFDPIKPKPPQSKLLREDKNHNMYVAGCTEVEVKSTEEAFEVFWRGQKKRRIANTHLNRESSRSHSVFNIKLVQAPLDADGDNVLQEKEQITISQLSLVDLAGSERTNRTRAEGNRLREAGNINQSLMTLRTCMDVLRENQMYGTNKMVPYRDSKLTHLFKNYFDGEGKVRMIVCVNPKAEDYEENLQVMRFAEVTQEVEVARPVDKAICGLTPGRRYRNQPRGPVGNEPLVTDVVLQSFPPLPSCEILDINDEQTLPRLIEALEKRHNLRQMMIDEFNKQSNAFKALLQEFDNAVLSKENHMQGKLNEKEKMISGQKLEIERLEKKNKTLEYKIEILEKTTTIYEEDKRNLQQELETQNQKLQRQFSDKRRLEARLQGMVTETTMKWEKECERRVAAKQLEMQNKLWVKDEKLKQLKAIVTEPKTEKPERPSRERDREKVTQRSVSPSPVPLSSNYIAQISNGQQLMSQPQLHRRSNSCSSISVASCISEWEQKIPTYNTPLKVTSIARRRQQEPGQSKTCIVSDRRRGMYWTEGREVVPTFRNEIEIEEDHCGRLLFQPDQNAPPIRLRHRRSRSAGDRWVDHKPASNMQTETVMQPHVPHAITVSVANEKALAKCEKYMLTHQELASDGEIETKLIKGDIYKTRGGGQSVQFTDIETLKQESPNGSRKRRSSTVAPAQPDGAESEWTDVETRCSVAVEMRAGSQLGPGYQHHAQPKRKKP
Nature of the assay: Inhibition of porcine brain microtubule-stimulated human recombinant GST-tagged MKLP1 ATPase activity at 15 uM by microplate reader in presence of Mg2+ ATP relative to control. Summed up: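 Each kinesin motor domain was tested against MT-stimulated ATPase at 22 °C in triplicate, with compounds at 15 µM. Buffer was 7.5 mM PIPES-NaOH pH 7.0 with MgCl2, Taxol, ELIPA reagents and 1.25 mg/mL MTs. Reactions were started with 1 mM Mg2+ATP and read kinetically at 360 nm. Monastrol and AMP-PNP (1 mM) were the controls.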

The subject of assay [5] is KB. Nature of the assay: Growth inhibition of human KB cells at 1 uM after 72 hrs by MTS assay. It counts as functional. The conditions noted are these: read-out: GI. Summed up:
(§1)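 KB cells were grown in DMEM with 25 mM glucose and 10% FCS at 37 °C, 5% CO2, and seeded at 500 cells/well. 24 h later, compound in DMSO (1% final) was added at 10 µM or 1 µM for 72 h; controls received DMSO alone. Runs were in duplicate. Viable cells were read with MTS at 490 nm.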
On the technique in general: Tetrazolium dyes change colour on reduction, which living cells bring about.

The species named for assay [6] is Ovis aries. Nature of the assay: Induction of sheep brain microtubule disassembly by UV spectrophotometric analysis. A digest of the protocol: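 Sheep brain tubulin, purified by two assembly/disassembly cycles and held in MES buffer with GTP at pH 6.6, was polymerized at 37 °C for 10 min. Compound was then added to the MTs at 0 °C and depolymerization was followed over the next few minutes by turbidity at 350 nm.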

Assay [7] concerns KB. Put plainly: Growth inhibition of human KB cells at 10 uM after 72 hrs by MTS assay. It counts as functional. The conditions noted are these: read-out: GI. Summed up: as §1
In a further assay the test system is HT-29. Nature of the assay: Growth inhibition of human HT-29 cells incubated for 4 days by WST-1 assay. It counts as functional. The conditions noted are these: HT-29, 96 h. A digest of the protocol: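 Cells were kept at 37 °C under 5% CO2 and plated on day 0 at 500–5000 cells/well. On day 1 they received ten concentrations from 0.0025 to 50 µM (final), in triplicate. On day 4 WST-1 was added, followed by 30 min–4 h incubation and absorbance at 450 nm. GI50 is the concentration killing 50% of cells.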

With `N#C/C(=C\c1ccc2c(c1)OCO2)c1c[nH]c2ccccc12`, the IC50 – broadly, the concentration at which inhibition is half-maximal – was 14.3 µM in assay [1] (read-out: IC50) and 5.1 µM in assay [2]. Also, the values for the inhibition (in the assay filed under Ovis aries [3] (concentration not given here); in assay [4]) were 35% and below 20%, respectively. Also, the inhibition of growth at 1 µM in the assay on KB [5] was determined as 11%. Moreover, the outcome in the assay filed under Ovis aries [6] was inactive. Further, in the assay with KB [7], the inhibition of growth at 10 µM was determined as 100%.

As to `N#C/C(=C\c1cccnc1)c1c[nH]c2ccc(OCc3ccccc3)cc12`, the 50% inhibitory concentration (IC50) entry is “Not Active” in assay [1] and 1.3 µM in assay [2]. Also, the inhibition – broadly, how much of the control response was suppressed – was 12% in the assay listed under Ovis aries [3] (concentration not given here) and below 20% in assay [4]. For the same compound, the outcome in the assay filed under Ovis aries [6] was inactive. In addition, in the assay with KB [7], the inhibition of growth at 10 µM was determined as 57%.

For `COc1ccc2c(/C(C#N)=C/c3cccnc3)c[nH]c2c1`, the IC50 in assay [1] (read-out: IC50) was 5.6 µM; in assay [2] it was 5.4 µM. The inhibition is 54% in the assay filed under Ovis aries [3] (concentration not given here) and below 20% in assay [4]. Further, the inhibition of growth at 1 µM in the assay on KB [5] turned out to be 78%. The result in the assay listed under Ovis aries [6] was inactive. In addition, the inhibition of growth at 10 µM in the assay with KB [7] worked out at 87%.

Consider `CCOC(=O)C1=C(C)NC(=S)NC1c1cccc(O)c1` (stereo not drawn), for which, in assay [4], the inhibition was below 20%.

Take `COc1cccc2[nH]cc(/C(C#N)=C/c3cccnc3)c12`: the figures for the 50% inhibitory concentration (IC50) in assay [1] (read-out: IC50) and in assay [2] were 4.2 µM and 3.3 µM, respectively. In addition, the inhibition entry in the assay listed under Ovis aries [3] is “inactive”. Further, the inhibition in assay [4] is below 20%. In addition, in the assay filed under Ovis aries [6], the outcome was inactive. The inhibition of growth at 10 µM in the assay on KB [7] was determined as 27%.

On to `COc1ccc2[nH]cc(/C(C#N)=C/c3cccnc3)c2c1`, for which the IC50 in assay [1] (read-out: IC50) is 1.2 µM; in assay [2], 0.23 µM. Besides, the GI50 (commonly the concentration giving 50% growth inhibition) with HT-29 was found to be 26.2 µM. In addition, the inhibition result in the assay filed under Ovis aries [3] is “inactive”. For the same compound, in assay [4], the inhibition was below 20%. The inhibition of growth at 10 µM with KB [7] amounted to 57%.

(Values after ChEMBL document CHEMBL3751740, “New MKLP-2 inhibitors in the paprotrain series: Design, synthesis and biological evaluations” (Bioorg Med Chem, 2016).)
